# Reference: paper PMC3947130 (Molecular cancer therapeutics, 2013)
# Entries after “also recorded” stand apart in the source; their conditions may differ.
# B1: Tumor Necrosis Factor Related Apoptosis Inducing Ligand (protein, UniProt P50591 1-281, looked up)
# Tumor necrosis factor ligand …: MAMMEVQGGPSLGQTCVLIVIFTVLLQSLCVAVTYVYFTNELKQMQDKYSKSGIACFLKEDDSYWDPNDEESMNSPCWQVKWQLRQLVRKMILRTSEETISTVQEKQQNISPLVRERGPQRVAAHITGTRGRSNTLSSPNSKNEKALGRKINSWESSRSGHSFLSNLHLRNGELVIHEKGFYYIYSQTYFRFQEEIKENTKNDKQMVQYIYKYTSYPDPILLMKSARNSCWSKDAEYGLYSIYQGGIFELKENDRIFVSVTNEHLIDMDHEASFFGAFLVG
# How the values were obtained:
# MDA-MB-231 cells = experiment: TRAIL-induced killing / TRAIL sensitization, cell viability; format: cell-based, human
# Method in brief: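 MDA-MB-231 cells in DMEM/10% FBS seeded at 5000 cells/well and left to attach overnight. Pre-treated 4 h at 37°C with vehicle (0.1% DMSO) or 5 μM test compound, then TRAIL (up to 100 ng/mL) added for 20 h at 37°C. After 30 min at room temperature, CellTiter-Glo luminescence read. At least triplicate, at least three independent times.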
# [1] = tested on: non-canonical NF-κB pathway; experiment: Immunoblot of non-canonical NF-κB pathway; format: cell-based, human; conditions: MDA-MB-231 cells, 5 μM, 24 h, Fig. 4D
# Method in brief: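 MDA-MB-231 cells grown in DMEM with 10% FBS, exposed to vehicle or 5 μM test compound for 24 h. Cell protein extracts immunoblotted for NIK, phospho-NF-κB2, NF-κB2 and cIAP-1/-2, with Erk 1/2 as loading control. HRP-conjugated anti-rabbit or anti-mouse secondary applied for 1 h, then enhanced chemiluminescence detection.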
molecule,measurement,setting,value
"O=Cc1coc2ccccc2c1=O [3-FC, reference compound]",sensitization to TRAIL,"MDA-MB-231 cells; 3-FC alone with TRAIL, Supp. Fig. S1D",results in sensitization to TRAIL
same,sensitization to TRAIL with IAP inhibition,"MDA-MB-231 cells; 3-FC together with IAP inhibition, Supp. Fig. S1D",induces even greater sensitization
"Cc1ccc(S(=O)(=O)/C=C/C#N)cc1 [BAY 11-7082, reference compound]",effect of IKK inhibition in the model systems,MDA-MB-231 cells; data not shown,failed to have any effect
CC(C)[C@H](NC(=O)[C@H](C)N)C(=O)N[C@@H](C)C(=O)NNc1ccccc1 [MLS-0412113],sensitization to TRAIL-mediated cell killing,"MDA-MB-231 cells; 5 μM pre-treatment 4 h, then TRAIL 20 h, Fig. 2B",no activity; also recorded: lacked TRAIL sensitizing ability altogether
CN[C@@H](C)C(=O)N[C@H]1CCO[C@H]2CC(C)(C)[C@@H](C(=O)N[C@@H]3CCCc4ccccc43)N2C1=O [SBI-0636457],NIK levels,[1],profound induction of NIK levels
same,phosphorylation and processing of NF-κB2,[1],enhanced phosphorylation and processing of NF-κB2
B1,cell death by TRAIL alone,"MDA-MB-231 cells; TRAIL alone, up to 100 ng/mL, 20 h, Fig. 2B",fails to induce appreciable cell death
